Our source for the IC50 and Ki values is ChEMBL document CHEMBL1140750, “Dynamic combinatorial mass spectrometry leads to metallo-beta-lactamase inhibitors” (J Med Chem, 2008).

One test in a line: Inhibition of metallo-beta-lactamase IMP1.
As to `O=C(O)CCS` [MERCAPTOPROPIONIC ACID], the 50% inhibitory concentration (IC50) – broadly, the concentration that gives 50% inhibition – amounted to 170 µM.

A further test can be described thus: Inhibition of Bacillus cereus metallo-beta-lactamase BcII by dynamic combinatorial mass spectrometry. A digest of the protocol:
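BcII enzyme was preincubated with inhibitor at room temperature in 20 mM HEPES pH 7.0 with 20 µg/mL BSA; inhibitors came from 10 mM DMSO stocks. Imipenem substrate was then added at 20–200 µM, with at least two inhibitor concentrations plus a no-inhibitor control. Hydrolysis was followed by absorbance at 300 or 482 nm at 30 °C. Ki was derived from initial rates by Hanes linearization.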
For `CC(=O)Nc1ccc(C(=O)N[C@H](CS)C(=O)O)cc1`, the Ki (commonly the dissociation constant of the complex between target and ligand, obtained from inhibition or displacement) stood at 13.5 µM. On the same count and under the same terms, then `CC(C)(C)c1ccc(C(=O)N[C@H](CS)C(=O)O)cc1`, with 8.4 µM. For the compound `O=C(O)C(S)C(S)C(=O)O` (stereo not given), the Ki was 125 µM. On the same count and under the same terms, then `O=C(NC(CS)C(=O)O)c1ccccc1` (single isomer, unassigned; 9a), with 28 µM; and `O=C(NC(CS)C(=O)O)c1ccccc1` (single isomer, unassigned; 9b), with 0.74 µM; and `O=C(Cc1ccccc1)NC(CS)C(=O)O` (single isomer, unassigned; 9c), with 154 µM. Still for that read-out and setting: then `O=C(Cc1ccccc1)NC(CS)C(=O)O` (single isomer, unassigned; 9d), with 53 µM; and `O=C(CCc1ccccc1)NC(CS)C(=O)O` (single isomer, unassigned; 9e), with 44 µM; and `O=C(CCc1ccccc1)NC(CS)C(=O)O` (single isomer, unassigned; 9f), with 73 µM.
